pIC50: −log10 of the molar value.
Experiments:
[1] = target: Metabotropic glutamate receptor 1 (Rattus norvegicus, UniProt P23385); test: Inhibitory concentration against rat metabotropic glutamate receptor 1
How it was run: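 Rat mGlu1a stably expressed in CHO-dhfr- cells grown in DMEM/GlutaMAX1 with 10% heat-inactivated dialyzed fetal calf serum, 0.4 mM L-proline and antibiotics. Inhibition of receptor activation was measured as intracellular Ca2+ rise on a fluorometric imaging plate reader. IC50 is the mean of two or three independent experiments.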

[2] = target: Metabotropic glutamate receptor 1 (Homo sapiens, UniProt Q13255); test: Inhibitory concentration against human metabotropic glutamate receptor
How it was run: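 Human mGlu1a receptor stably expressed in L929sA cells grown in GlutaMAX1 medium with 10% heat-inactivated dialyzed fetal calf serum, streptomycin and penicillin. Antagonism of receptor activation was read as intracellular Ca2+ response on a fluorometric imaging plate reader. IC50 is the mean of two or three independent experiments.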

[3] = Total plasma clearance in rat after the single intravenous administration at 2.5 mg/kg; type: ADME, organism-based; design: dose 2.5 mg/kg, route intravenous
How it was run: (§1)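 Rats received a single intravenous 2.5 mg/kg dose. Plasma kinetics were followed to derive elimination half-life and total plasma clearance.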

[4] = Half life in rat after the single intravenous administration at 2.5 mg/kg; type: ADME, organism-based; design: dose 2.5 mg/kg, route intravenous; conditions: in vivo; how it was run: as §1

Chain of Metabotropic glutamate receptor 1 (Homo sapiens, UniProt Q13255) (Q13255 whole entry): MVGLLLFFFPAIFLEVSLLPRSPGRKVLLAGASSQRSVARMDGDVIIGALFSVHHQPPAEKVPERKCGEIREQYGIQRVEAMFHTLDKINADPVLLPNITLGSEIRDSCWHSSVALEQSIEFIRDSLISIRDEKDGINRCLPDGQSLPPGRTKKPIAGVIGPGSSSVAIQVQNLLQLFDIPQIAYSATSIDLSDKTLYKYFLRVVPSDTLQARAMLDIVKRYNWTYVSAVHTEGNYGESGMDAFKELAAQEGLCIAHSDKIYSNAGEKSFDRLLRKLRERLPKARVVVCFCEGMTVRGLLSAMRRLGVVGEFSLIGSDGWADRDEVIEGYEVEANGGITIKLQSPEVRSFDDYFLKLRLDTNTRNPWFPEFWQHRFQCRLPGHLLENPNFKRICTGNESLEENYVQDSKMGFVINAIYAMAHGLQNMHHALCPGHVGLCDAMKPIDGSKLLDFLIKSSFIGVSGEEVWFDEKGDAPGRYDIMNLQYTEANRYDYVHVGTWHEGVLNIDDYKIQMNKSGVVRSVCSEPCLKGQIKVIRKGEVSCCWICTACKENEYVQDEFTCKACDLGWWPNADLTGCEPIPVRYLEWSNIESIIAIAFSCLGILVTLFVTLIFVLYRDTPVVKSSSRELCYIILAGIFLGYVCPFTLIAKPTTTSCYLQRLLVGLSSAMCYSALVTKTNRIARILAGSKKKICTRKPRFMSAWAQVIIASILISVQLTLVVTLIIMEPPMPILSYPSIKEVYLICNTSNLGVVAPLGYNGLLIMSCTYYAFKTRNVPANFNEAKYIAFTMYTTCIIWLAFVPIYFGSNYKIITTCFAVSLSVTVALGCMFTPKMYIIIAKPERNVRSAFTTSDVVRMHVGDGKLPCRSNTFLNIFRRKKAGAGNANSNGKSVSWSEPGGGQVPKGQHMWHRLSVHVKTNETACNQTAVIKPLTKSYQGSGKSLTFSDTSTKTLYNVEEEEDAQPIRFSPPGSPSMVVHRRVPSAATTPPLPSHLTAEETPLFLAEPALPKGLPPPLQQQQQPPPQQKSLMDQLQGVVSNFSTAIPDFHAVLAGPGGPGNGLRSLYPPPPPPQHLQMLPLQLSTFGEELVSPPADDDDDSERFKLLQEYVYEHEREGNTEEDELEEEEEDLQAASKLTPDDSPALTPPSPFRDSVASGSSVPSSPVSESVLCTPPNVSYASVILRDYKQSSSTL
Chain of Metabotropic glutamate receptor 1 (Rattus norvegicus, UniProt P23385) (P23385 whole entry): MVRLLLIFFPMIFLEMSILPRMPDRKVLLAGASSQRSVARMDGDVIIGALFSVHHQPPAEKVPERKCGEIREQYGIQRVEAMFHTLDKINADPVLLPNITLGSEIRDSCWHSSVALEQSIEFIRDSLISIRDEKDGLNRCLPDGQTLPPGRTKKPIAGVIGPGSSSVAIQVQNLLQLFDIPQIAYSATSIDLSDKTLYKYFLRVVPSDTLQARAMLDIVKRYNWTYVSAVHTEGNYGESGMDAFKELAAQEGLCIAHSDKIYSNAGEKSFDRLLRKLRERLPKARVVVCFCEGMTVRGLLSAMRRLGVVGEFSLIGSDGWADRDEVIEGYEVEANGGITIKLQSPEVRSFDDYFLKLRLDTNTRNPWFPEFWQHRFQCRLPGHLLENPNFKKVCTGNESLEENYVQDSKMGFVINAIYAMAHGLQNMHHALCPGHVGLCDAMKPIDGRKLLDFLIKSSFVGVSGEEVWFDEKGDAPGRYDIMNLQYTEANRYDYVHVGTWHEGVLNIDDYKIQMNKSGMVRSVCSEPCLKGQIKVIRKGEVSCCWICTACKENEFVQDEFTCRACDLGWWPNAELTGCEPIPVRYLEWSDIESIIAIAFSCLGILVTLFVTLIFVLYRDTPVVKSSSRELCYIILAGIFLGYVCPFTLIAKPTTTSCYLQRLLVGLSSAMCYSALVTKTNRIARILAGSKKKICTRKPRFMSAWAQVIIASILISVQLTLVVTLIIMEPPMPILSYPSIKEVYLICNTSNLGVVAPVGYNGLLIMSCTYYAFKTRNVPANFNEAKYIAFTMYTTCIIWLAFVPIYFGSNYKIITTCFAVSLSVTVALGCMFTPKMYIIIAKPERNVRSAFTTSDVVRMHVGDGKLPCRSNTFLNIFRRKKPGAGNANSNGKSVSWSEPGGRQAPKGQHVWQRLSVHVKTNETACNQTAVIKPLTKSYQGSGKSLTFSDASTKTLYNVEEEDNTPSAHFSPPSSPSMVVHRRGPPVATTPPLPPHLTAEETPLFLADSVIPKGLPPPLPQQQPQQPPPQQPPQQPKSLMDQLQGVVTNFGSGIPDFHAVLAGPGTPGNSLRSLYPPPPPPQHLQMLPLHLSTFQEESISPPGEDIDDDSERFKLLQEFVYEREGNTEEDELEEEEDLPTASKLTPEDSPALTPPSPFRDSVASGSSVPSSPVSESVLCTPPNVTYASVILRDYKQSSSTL

Row | SMILES | pIC50 [1] | pIC50 [2] | clearance [3] [mL/min/kg] | half-life [4] [min]
1 | CCc1cc2cc(C(=O)C3CCC(OC)CC3)ccc2nc1-c1cccs1 (configuration not stated) | 5.48 | – | – | –
2 | CCc1cc2cc(C(=O)CCc3ccccc3)ccc2nc1C | 6.64 | < 5.00 | – | –
3 | CCc1cc2cc(C(=O)C3CCC(OC)CC3)ccc2nc1CC (stereo in doubt; cis) | – | 8.10 | – | –
4 | O=C(CCc1ccccc1)c1ccc2nc3c(cc2c1)CCCO3 | 7.07 | 6.80 | – | –
5 | CCc1cc2cc(C(=O)Cc3ccc(OC)c(OC)c3)ccc2nc1C | < 5.00 | – | – | –
6 | CCc1cc2cc(C(=O)Cc3ccccc3)ccc2nc1C | 8.00 | 7.29 | – | –
7 | CCc1cc2cc(C(=O)C34CC5CC(CC(C5)C3)C4)ccc2nc1C | 6.90 | – | – | –
8 | CO[C@H]1CC[C@@H](C(=O)c2ccc3nc4c(cc3c2)CCCO4)CC1 (stereo in doubt; form 2) | 7.35 | 6.97 | – | –
9 | CCc1cc2cc(C(=O)C3CCC(O)CC3)ccc2nc1C (configuration not stated) | – | 7.10 | – | –
10 | CCCc1ccc2cc(C(=O)[C@H]3CC[C@@H](OC)CC3)ccc2n1 | – | 8.52 | – | –
11 | CO[C@H]1CC[C@@H](C(=O)c2ccc3nc4c(cc3c2)CCCN4C)CC1 | – | 7.54 | – | –
12 | CO[C@H]1CC[C@@H](C(=O)c2ccc3nc4c(cc3c2)CCS4)CC1 | 8.70 | 8.70 | – | –
13 | O=C(Cc1ccccc1)c1ccc2nc3c(cc2c1)CCCO3 | 8.22 | 7.85 | – | –
14 | CCc1cc2cc(C(=O)C3CCC(OC)CC3)ccc2nc1-c1nccs1 (configuration not stated) | < 5.00 | – | – | –
15 | CCc1cc2cc(C(=O)[C@H]3CC[C@@H](OC)CC3)ccc2n2nnnc12 | 7.35 | 6.35 | – | –
16 | CCc1cc2cc(C(=O)Cc3ccc(N(C)C)cc3)ccc2nc1C | 6.19 | – | – | –
17 | CCc1cc2cc(C(=O)[C@H]3CC[C@@H](OC)CC3)ccc2nc1F | – | 8.05 | – | –
18 | CO[C@H]1CC[C@@H](C(=O)c2ccc3nc4c(cc3c2)CCCO4)CC1 (stereo in doubt; form 1) | 8.52 | 9.26 | 91.7 | 19.2
19 | CO[C@H]1CC[C@@H](C(=O)c2ccc3nc4c(cc3c2)CCC4)CC1 | – | 9.25 | – | –
20 | CO[C@H]1CC[C@@H](C(=O)c2ccc3nc4c(cc3c2)CCCCC4)CC1 | 7.10 | 7.74 | – | –
21 | O=C(Cc1ccsc1)c1ccc2nc3c(cc2c1)CCCO3 | 8.15 | 7.13 | – | –
22 | CCc1cc2cc(C(=O)Cc3cccc(OC)c3)ccc2nc1C | 6.36 | – | – | –
23 | C[C@H]1CC[C@@H](C(=O)c2ccc3nc4c(cc3c2)CCCCC4)CC1 | 6.90 | 7.80 | – | –
24 | O=C(Cc1ccccc1)c1ccc2cc3c(nc2c1)OCCC3 | 5.08 | – | – | –

— ChEMBL document CHEMBL1144351, “Synthesis, structure-activity relationship, and receptor pharmacology of a new series of quinoline derivatives acting as selective, noncompetitive mGlu1 antagonists” (J Med Chem, 2005)
